Results of several laboratories.
Lines come from different studies, so protocols differ.
Target: Epithelial discoidin domain-containing receptor 1 (DDR1, Homo sapiens, UniProt Q08345)

Compound | assay | conditions | measurement | result
Cc1ccc(C(=O)NCc2ccsc2)cc1C#Cc1cn(C(C)C)c2ncnc(N)c12 | enzyme activity, inhibitor | 1 µM | activity vs control | 0%
CC/C(=N\NC(=O)NCc1cccc(O)c1)c1ccc(O)c(C)c1O | enzyme activity, inhibitor | 0.1 µM | inhibition | -0.9%
Cc1cnc(NC2CCOCC2)nc1-n1cnc(C(=O)NC(CN)c2cc(F)cc(Cl)c2)c1 (centres unmarked) | enzyme activity, inhibitor, radiometric | 1 µM | remaining activity | 104%
C[C@H]1CCN(c2nccc(-c3cnn4ncccc34)n2)C1 | binding | 1 µM | remaining binding | 100%
COc1cc(Cl)c(C(=O)N[C@@H](CN[C@H]2CC[C@@H](N)CC2)Cc2ccc(C#N)cc2)cc1-c1ccc(CN[C@H](C)c2ccc(C)cc2)o1 | enzyme activity, inhibitor | 1 µM | remaining activity | 112%
CNC(=O)c1cc2c(Oc3ccc(NC(=O)C4(C(=O)Nc5ccc(F)cc5)CC4)cc3)ccnc2cc1OC | enzyme activity, inhibitor, radiometric | 1 µM | inhibition | 88%
Nc1ncnc2occ(-c3ccc(NC(=O)Nc4cc(C(F)(F)F)ccc4F)cc3)c12 | cell-free assay | 20 µM | remaining signal | 0.25%
Cc1sc(C(=O)NC2COC2)cc1-n1cc(NC(=O)Nc2c(F)cccc2Cl)cn1 | enzyme activity, inhibitor | 10 µM | remaining activity | 83.7%
Cc1cc(NC(=O)c2cccc3cc(-c4cccc5[nH]nc(N)c45)ccc23)ccc1F | enzyme activity, inhibitor | 0.1 µM | activity vs control | 61%
CN1CC(Oc2cnc(C#N)cc2-c2ccn3nc(NC(=O)C4CC4)cc3c2)C1 | enzyme activity, inhibitor | 1 µM | inhibition | 29%
CCOCCn1cc(C(=O)Nc2ccc(-n3nc(-c4cccnc4)cc3C(F)(F)F)cn2)ccc1=O | cell-free assay, competition with immobilised ligand | 1 µM | remaining binding | 69%
CC(C)(O)[C@H]1CC[C@H](Nc2ccc3ncc(-c4cccc(C(F)(F)F)c4)n3n2)CC1 | enzyme activity, inhibitor | 1 µM | remaining activity | 6.32%
O=C(Nc1cnn(-c2csc(C(=O)NC3COC3)c2)c1)Nc1ccccc1Cl | enzyme activity, inhibitor | 5 µM | remaining activity | 98.4%
Nc1c(C(=O)NCc2ccc(C(=O)NCCCC3CCCCC3)cc2)cnn1-c1ccccc1 | binding, competition with immobilised ligand | 1 µM | remaining binding | 43%
COc1cc2nccc(Oc3ccc(NC(=O)c4c5n(n(-c6ccc(F)cc6)c4=O)CCCC5)cc3)c2cc1OC | enzyme activity, inhibitor | 0.1 µM | inhibition | 42%
COCCOc1nc(-c2ccc(Cl)nc2)nc2c1CN(C(=O)c1ncn3ccccc13)CC2 | cell-free assay, competition with immobilised ligand | 0.1 µM | remaining binding | 100%
Cc1ccc(NC(=O)c2ccc(C)c(C(F)(F)F)c2)cc1C#Cc1nn(C2CCC(O)CC2)c2ncnc(N)c12 (centres unmarked) | cell-free assay | 10 µM | remaining signal | -2%
